NR3A LBD binder: modulates the human NR3A ligand-binding domain. NR3A LBD differential scanning fluorimetry, Tm shift; 0% = protein alone, 100% = glycine-bound protein. 340,000 tested, 2.5% active. Tm shift relative to glycine control, % at 25 µM. AID 1259313;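 active means melting temperature shift of at least 10% of the positive control shift, at one fixed dose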
CHOP inh: CHOP inhibition in unfolded protein response. AID 2732. CHO-K1 CHOP-promoter luciferase, tunicamycin-induced, 15-18 h. 220,000 tested, 3.8% active. inhibition, % at 10 µM;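 active means compounds that reduced the stress-induced luciferase reporter signal by more than about 70% of percent inhibition, limit read from the data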
TbMetRS inhib: Trypanosoma brucei MetRS inhibition; inhibition, % at 11.9 µM; AID 624268; 360,000 tested, 0.4% active; purified T. brucei MetRS, ATP depletion, Kinase-Glo luminescence;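 active means inhibition above a per-plate cutoff of the control wells' mean inhibition plus 3 SD, cut at about 5.5% in these data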
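Test system: purified T. brucei MetRS enzyme. Also added: ATP, methionine and E. coli bulk tRNA substrates. Compound: 11.9 µM single point. Schedule: 15 min enzyme-compound preincubation, 2 h reaction, 10 min detection, 25 °C. Signal: luciferase luminescence of residual ATP, Kinase-Glo. Evaluation: percent inhibition versus plate control medians. Controls: DMSO wells, low control.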
MPTP inh: permeability transition pore inhibition; isolated mouse mitochondria, Ca2+ swelling absorbance, 30 min; inhibition, % at 10 µM; 360,000 tested, 1.4% active; AID 602449;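 active means inhibition of 50% or more, scaled per plate between neutral and stimulator controls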
WT yeast gro inh: growth inhibition of WT yeast, mitochondrial fusion screen. mitochondrial fusion phenotypic screen, WT strain. 190,000 tested, 2.1% active. inhibition, % at 10 µM; in the data active means inhibition above about 58%; tested in S. cerevisiae
EBV gp42 inh: blocks Epstein-Barr virus glycoprotein 42 binding; Fluorescence polarization binding assay, mP read-out; inhibition, % (tested at 21.74 µM); AID 1085; 220,000 tested, 0.42% active; Q1HVG2; in the data active means inhibition above about 50%
Target sequence (Q1HVG2 whole entry, looked up): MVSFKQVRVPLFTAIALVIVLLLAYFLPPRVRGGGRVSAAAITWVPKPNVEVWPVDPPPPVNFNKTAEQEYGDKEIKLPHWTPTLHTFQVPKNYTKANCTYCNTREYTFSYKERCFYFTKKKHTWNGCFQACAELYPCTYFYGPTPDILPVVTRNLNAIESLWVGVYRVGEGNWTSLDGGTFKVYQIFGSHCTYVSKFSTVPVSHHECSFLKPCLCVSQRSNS
Each line names hits and unclear results; the compound was inactive in the other large screens. The list is not random: actives were taken first. Their share in the collection is about 6.4%.

O=C(N/N=C/c1cccs1)c1ccc(NC(=O)c2ccccc2Cl)cc1	NR3A LBD binder 18.2
Cc1cc(C)n2nc(SCc3nnc(SCc4ccccc4Cl)s3)nc2n1	none
CCOc1cc(/C=N/NC(=O)Cn2nc([N+](=O)[O-])cc2C)cc(Br)c1OCc1ccccc1F	CHOP inh 78
CCOC(=O)c1noc(C)c1C(=O)Nc1cccc(F)c1	none
CCOC(=O)C1CCCCN1S(=O)(=O)c1ccc2c(c1)CC(C)N2C(=O)C1CCC1 (configuration not stated)	none (no result: CHOP inh, WT yeast gro inh, EBV gp42 inh)
CC(C)C[C@H]1COc2cc(N3CCC[C@H]3CO)ccc2S(=O)(=O)N1	none (no result: NR3A LBD binder, CHOP inh, WT yeast gro inh, EBV gp42 inh)
O=C(O)c1ccc(/C=N/Nc2nnnn2-c2ccccc2)cc1	NR3A LBD binder 10.2
O=S(=O)(/N=C(\c1ccc(F)cc1)N1CCOCC1)c1ccccc1	none (no result: NR3A LBD binder, CHOP inh, WT yeast gro inh, EBV gp42 inh)
FC(F)(F)c1nc(Oc2ccccc2)c2ccccc2n1	CHOP inh 83.1
COc1ccc(NC(=O)Nc2ccc(F)cc2F)c(C)c1	none
Cc1ccc(C)c(OCC(=O)Nc2nc3ccc([N+](=O)[O-])cc3s2)c1	none
CC(C)c1cc(C(F)(F)F)n2nc(C(=O)O)cc2n1	none
Cc1ccc(NC(=O)CSc2nnc(C3COc4ccccc4O3)o2)c(Cl)c1 (configuration not stated)	none
Cc1ccc([N+](=O)[O-])cc1N=Nc1c(C)[nH]n(C(N)=S)c1=O	none (no result: CHOP inh, WT yeast gro inh, EBV gp42 inh)
O=C(COC(=O)c1cc([N+](=O)[O-])ccc1N1CCOCC1)NCCc1ccccc1	NR3A LBD binder 15.9 (no result: CHOP inh, WT yeast gro inh, EBV gp42 inh)
COc1ccc(OCCCC(=O)Nc2ccc(N3CCCCC3)cc2)cc1	none
CCC(=O)Nc1sc2c(c1C#N)CCC2	none
N#C/C(=C\c1ccccc1[N+](=O)[O-])C(=O)NC1CCCCC1	WT yeast gro inh 58.1
Cc1cc(Nc2ccccc2Cl)nc(-c2ccccc2O)n1	none (no result: CHOP inh, WT yeast gro inh, EBV gp42 inh)
COc1cc(NC(=O)C2CCCN(S(=O)(=O)c3ccc4[nH]c(=O)ccc4c3)C2)cc(OC)c1 (configuration not stated)	NR3A LBD binder 12 (no result: CHOP inh, WT yeast gro inh, EBV gp42 inh)
CCCNC(=O)Cn1cnc([N+](=O)[O-])n1	none
CC1CCN(C(=O)C2CCN(C(=O)c3cc4sccc4n3Cc3ccc(F)cc3)CC2)CC1	CHOP inh 71
COCCN1Cc2cccc(C(=O)Nc3cccc(OC)c3)c2C1=O	NR3A LBD binder 19
Cc1nc(C2CCC3C4CCC5=CC(=O)CC[C@]5(C)C4CC[C@]23C)cs1 (some centres not stated)	CHOP inh 76 (no result: NR3A LBD binder, TbMetRS inhib, MPTP inh, WT yeast gro inh)
Cc1cccc(NC(=O)CC2SC(=NC3CCCCC3)NC2=O)c1 (configuration not stated)	CHOP inh 74.0
N#Cc1ccc(N=c2ssnc2Cl)cc1	NR3A LBD binder 23, CHOP inh 86
N#CC1=C(SCC(N)=O)NC2=C(C(=O)c3ccccc32)C1c1ccc(Cl)cc1 (configuration not stated)	NR3A LBD binder 18
Nc1nc(CSc2ccc(Cl)cc2)nc(N2CCCCC2)n1	WT yeast gro inh 74
O=C(Cn1cc2c(n1)CCCCC2)N1CCc2ccccc2C1	none
NC(=O)c1noc(C(=O)N(CC(=O)NC2CCCC2)Cc2ccc3c(c2)OCO3)c1N	none
O=S(=O)(NC1CCCCC1Oc1ccccc1)c1ccc(Cl)cc1 (configuration not stated)	WT yeast gro inh 61.0
COc1ccc(C2CC(=O)c3c(ccc4ccccc34)N2)cc1OC (configuration not stated)	none
CS(=O)(=O)NC1c2cccc3cccc(c23)C1Sc1nncn1/N=C/c1ccco1 (configuration not stated)	NR3A LBD binder 20
COc1ccccc1NC(=O)c1ccc2[nH]c(C)c(C)c2c1	NR3A LBD binder 19.6 (no result: CHOP inh, WT yeast gro inh, EBV gp42 inh)
O=C(COC(=O)c1c2c(nc3ccccc13)/C(=C/c1ccco1)CC2)NC1CCCC1	EBV gp42 inh 83.4
CCCC(=O)OCCNc1cc(Sc2nccn2C)c2nonc2c1[N+](=O)[O-]	CHOP inh 108
O=[N+]([O-])/C(=C\Nc1ccccc1Cl)S(=O)(=O)c1ccccc1	none (no result: NR3A LBD binder)
Cc1ccc(-n2c(C)cc(/C=N/NC(=O)c3ccncc3)c2C)cc1C	none
COc1ccc(NC(=O)CC2C(=O)N(C)C(=S)N2Cc2ccc3c(c2)OCO3)cc1 (configuration not stated)	NR3A LBD binder 14
O=C(Nc1nnc(SCC(=O)N2CCOCC2)s1)c1ccccc1Cl	none
Cc1ccc(O)c(C(=O)c2cc(C#N)c(=O)n(-c3c(C)n(C)n(-c4ccccc4)c3=O)c2)c1	none
COc1ccc(C(O)C(CN2CCOCC2)c2ccccc2)cc1F (configuration not stated)	none
Cc1cc([N+](=O)[O-])cnc1Sc1nccn1C	none
O=C(Nc1ccccc1)c1ccc(-c2ccc(F)cc2)s1	NR3A LBD binder 22
CC1(C)CC(=O)c2c(O)c(-c3ccccc3)c(=O)n(-c3ccccc3)c2C1	NR3A LBD binder 11.5
Cc1c(N2C(=O)c3ccc4c5c(ccc(c35)C2=O)CC4)c(=O)n(-c2ccccc2)n1C	EBV gp42 inh 79
O=C(NN1C(=O)C2C3C=CC(C4CC34)C2C1=O)c1ccc(Cl)c(Cl)c1 (configuration not stated)	none
Cc1ccc(NC(=O)c2nc[nH]c2C(=O)NCCCCNC(=O)c2[nH]cnc2C(=O)Nc2ccc(C)cc2)cc1	NR3A LBD binder 13 (no result: CHOP inh, WT yeast gro inh, EBV gp42 inh)
O/N=C(/c1ccc(Cl)cc1)C1CC1c1ccccc1 (configuration not stated)	none (no result: CHOP inh, WT yeast gro inh, EBV gp42 inh)
CC(C)Sc1nc(N2CCOCC2)c2c3c(sc2n1)COC(C)(C)C3	CHOP inh 81.5
COc1ccc(OC)c(NC(=O)c2cc(-c3cc(C)ccc3O)n[nH]2)c1	NR3A LBD binder 37 (no result: CHOP inh, WT yeast gro inh, EBV gp42 inh)
NS(=O)(=O)c1cccc(NC(=O)CSc2nc3nc(-c4cccs4)cc(C(F)(F)F)c3c(=O)[nH]2)c1	none (no result: WT yeast gro inh)
CCCc1ccc(NC(C)C(=O)Nc2ccc(S(=O)(=O)N3CCOCC3)cc2)cc1 (configuration not stated)	none (no result: CHOP inh, WT yeast gro inh, EBV gp42 inh)
CSc1ccc(CN2CCC(C)(Oc3ccccc3C)C2)cc1 (configuration not stated)	none (no result: NR3A LBD binder, CHOP inh, WT yeast gro inh, EBV gp42 inh)
CCOc1[nH]n(-c2ccccc2)c(=O)c1C=Nc1ccc(C)cc1	CHOP inh 77.3
Cn1cc(/C=N/NC(=O)c2cc3cc(Br)ccc3o2)c2ccccc21	NR3A LBD binder 21.8 (no result: WT yeast gro inh)
O=C(NCCn1cccn1)C1CCC(=O)N(CCc2ccc(Cl)cc2)C1 (configuration not stated)	none (no result: CHOP inh, WT yeast gro inh, EBV gp42 inh)
O=C(N/N=C/c1ccco1)c1cc(C2CC2)[nH]n1	none (no result: WT yeast gro inh)
O=C(NCc1ccccc1)c1ccc(-c2ccccc2C(F)(F)F)o1	WT yeast gro inh 58.0
Cc1ccc2nc(Cl)c3nnnn3c2c1	CHOP inh 105
CC(C)N(Cc1cnn(C)c1)C(=O)C1CCC(=O)N(CCc2cccc(F)c2)C1 (configuration not stated)	none (no result: CHOP inh, WT yeast gro inh, EBV gp42 inh)
CCOC(=O)Cn1c(S(=O)(=O)Cc2ccccc2Cl)nc(-c2ccccc2)c1-c1ccccc1	CHOP inh 70.1

Source: PubChem
